Measurements taken from ChEMBL document CHEMBL1127024, “Synthetic and computer-assisted analysis of the structural requirements for selective, high-affinity ligand binding to diazepam-insensitive benzodiazepine receptors” (J Med Chem, 1993).

Columns and labels:
Type in all cases: protein-complex assay
[1] = target: GABA-A receptor; anion channel; experiment: Binding affinity for Diazepam insensitive (DI) isoform of the benzodiazepine (Bz) binding site on GABAA receptors
Procedure, shortened: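 Adult male Sprague-Dawley rat cerebellar membranes (~100 µg; homogenised in 50 mM Tris-citrate pH 7.8, washed by repeated 20000g spins at 4 °C). Incubated 60 min at 0-4 °C, GF/B filtration, scintillation counting. Duplicate assays; Ki.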

[2] = target: GABA-A receptor; anion channel; experiment: Binding affinity for Diazepam sensitive (DS) isoform of the benzodiazepine (Bz) binding site on GABAA receptors
[3] = target: GABA-A receptor; anion channel (Rattus norvegicus) (UniProt O09028+P15431+P18506+P18508+P19969+P20236+P23574+P23576+P28471+P28473+P30191+P62813+P63079+P63138+Q91ZM7+Q9ES14); experiment: Ratio of binding affinity against DI Bz receptor to that of DS Bz receptor

SMILES | Ki [1] | Ki [2] | Ratio [3]
Cc1nnc(-c2ncn3c2CN(Cc2ccccc2)C(=O)c2ccccc2-3)o1 | > 10000 nM | 1210 nM | 
C=CCN1Cc2c(C(=O)OCC)ncn2-c2ccccc2C1=O | 1130 nM | 39.2 nM | 29
CN1Cc2c(C(=O)OCC(C)(C)C)ncn2-c2ccc(Cl)cc2C1=O |  |  | 0.67
CC(C)(C)OC(=O)c1ncn2c1C1CCCN1C(=O)c1c-2ccc(F)c1Cl (centres undefined) | 23.6 nM | 1 nM | 24
CN1Cc2c(C(=O)OCC3CC3)ncn2-c2ccc(Cl)cc2C1=O |  |  | 4.1
CCOC(=O)c1ncn2c1CN(C)C(=O)c1c(F)cccc1-2 | 102 nM | 0.8 nM | 128
Cc1nnc2n1-c1ccc(Cl)cc1C(c1ccccc1Cl)=NC2 [TRIAZOLAM] | 2090 nM | 0.8 nM | 2610
CN1Cc2c(C(=O)OCCC(C)(C)C)ncn2-c2ccc(Cl)cc2C1=O | > 1000 nM |  | 
CCOC(=O)c1ncn2c1C1CCCN1C(=O)c1c(Cl)cccc1-2 (centres undefined) | 68.8 nM | 0.2 nM | 344
CCCOC(=O)c1nc(C)n2c1CN=C(c1ccccc1Cl)c1cc(Cl)ccc1-2 |  | 2.2 nM | 
CC(C)(C)OC(=O)c1ncn2c1C1CCN1C(=O)c1cc(F)ccc1-2 (centres undefined) | 16.9 nM | 1.8 nM | 9
CCOC(=O)c1ncn2c1CN(C)C(=O)c1cccc(Cl)c1-2 | > 10000 nM | > 1000 nM | 
CCOC(=O)c1ncn2c1CN(C)C(=O)c1c(Cl)cccc1-2 [SARMAZENIL] | 20 nM | 0.2 nM | 100
CC(C)(C)OC(=O)c1ncn2c1C1CCN1C(=O)c1c(Cl)cccc1-2 (centres undefined) |  | 1.1 nM | 14
Cc1noc(-c2ncn3c2CN(Cc2ccccc2)C(=O)c2cc(Cl)ccc2-3)n1 | 115 nM | 88.4 nM | 1.3
COC(=O)c1ncn2c1CN(C)C(=O)c1cc(F)ccc1-2 [FLUMAZENIL METHYLESTER] | 239 nM | 3.1 nM | 77
CN1Cc2c(C(=O)OC(C)(C)C)ncn2-c2ccccc2C1=O |  |  | 19.2
Cc1noc(-c2ncn3c2CN(Cc2ccccc2)C(=O)c2ccccc2-3)n1 | > 10000 nM | 907 nM | 
CC(C)(C)OC(=O)c1ncn2c1C1CCCN1C(=O)c1c(Br)cccc1-2 (centres undefined) | 10 nM | 0.5 nM | 20
CCOC(=O)c1ncn2c1C1CCCN1C(=O)c1cc(Cl)ccc1-2 (centres undefined) |  |  | 0.7
CC(C)OC(=O)c1ncn2c1CN(C)C(=O)c1cc(Cl)ccc1-2 |  |  | 0.8
CC(C)(C)OC(=O)c1ncn2c1C1CCCN1C(=O)c1cc(Cl)ccc1-2 (centres undefined) | 26.8 nM | 65.2 nM | 0.4

SMILES | Ki [1] | Ki [2] | Ratio [3]
COc1cccc2c1C(=O)N1CCCC1c1c(C(=O)OC(C)(C)C)ncn1-2 (centres undefined) | 259 nM | 5.1 nM | 51
CCOC(=O)c1ncn2c1[C@@H]1CCCN1C(=O)c1ccccc1-2 |  |  | 50
CN1Cc2c(C(=O)OC(C)(C)C)ncn2-c2ccsc2C1=O |  |  | 13
CCOC(=O)c1ncn2c1C1CCN1C(=O)c1c(Cl)cccc1-2 (centres undefined) | 34 nM | 0.2 nM | 170
CCCOC(=O)c1ncn2c1CN(C)C(=O)c1cc(Cl)ccc1-2 |  |  | 1.3
CCOC(=O)c1ncn2c1CN(Cc1ccccc1)C(=O)c1c(Cl)cccc1-2 | 20.2 nM | 0.4 nM | 51
CCC(CC)OC(=O)c1ncn2c1CN(C)C(=O)c1cc(Cl)ccc1-2 |  |  | 4.6
Cc1noc(-c2ncn3c2CN(Cc2ccccc2)C(=O)c2c(Cl)cccc2-3)n1 |  | 7.5 nM | 101
CCOC(=O)c1ncn2c1CN(Cc1ccccc1)C(=O)c1ccccc1-2 | 112 nM | 1.5 nM | 75
CCOC(=O)c1ncn2c1CN(Cc1ccccc1)C(=O)c1cc(Cl)ccc1-2 | 10.9 nM | 13.7 nM | 0.8
CCOC(=O)c1ncn2c1CN(C)C(=O)c1ccccc1-2 |  |  | 165
CCOC(=O)c1ncn2c1[C@H]1CCCN1C(=O)c1ccccc1-2 | > 1000 nM | > 100 nM | 
CCOC(=O)c1ncn2c1CN(C)C(=O)c1ccc(Cl)cc1-2 | > 10000 nM | > 1000 nM | 
CCCOC(=O)c1ncn2c1CN(C)C(=O)c1sccc1-2 |  |  | 27
CN1Cc2c(C(=O)OC(C)(C)C)ncn2-c2ccc(Cl)cc2C1=O |  |  | 0.4
CCc1cccc2c1C(=O)N1CCCC1c1c(C(=O)OC(C)(C)C)ncn1-2 (centres undefined) | 164 nM | 1 nM | 164
O=C(OCC1CC1)c1ncn2c1C1CCN1C(=O)c1c(Cl)cccc1-2 (centres undefined) | 55 nM | 0.1 nM | 554
CCCOC(=O)c1ncn2c1CN=C(c1ccccc1Cl)c1cc(Cl)ccc1-2 | 1020 nM | 1.9 nM | 539
O=C(OCC1CC1)c1ncn2c1C1CCCN1C(=O)c1cc(Cl)ccc1-2 (centres undefined) | 81 nM | 378 nM | 0.22
COC(=O)c1ncn2c1CN(C)C(=O)c1ccccc1-2 | 1410 nM |  | 224
COC(=O)c1ncn2c1CN(C)C(=O)c1sccc1-2 |  |  | 58
O=C(OC1CCCCC1)c1ncn2c1C1CCCN1C(=O)c1cc(Cl)ccc1-2 (centres undefined) | 165 nM | 391 nM | 0.42
